Measurements: ChEMBL document CHEMBL4819003, “Optimization of novel oxidative DIMs as Nur77 modulators of the Nur77-Bcl-2 apoptotic pathway” (Eur J Med Chem, 2021)

Columns and labels:
BT-549 [1] = test: Induction of apoptosis in human BT-549 cells assessed as viable cells at 0.5 uM measured after 6 hrs by Annexin V-FITC/PI staining based flow cytometry method (reference value: 98.51%); format: functional; conditions: read-out: Activity
Outline: (§1)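 Cells seeded at 1×10^6 per well and treated with 0.5 µM for 6 h. Floating and adherent cells pooled, stained with Annexin V-FITC for 10 min and propidium iodide for 5 min, then analysed immediately by flow cytometry in FITC and PC5.5 channels. Mean ± SD, n = 3.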

MDA-MB-231 [2] = test: Induction of apoptosis in human MDA-MB-231 cells assessed as necrotic cells at 0.5 uM measured after 6 hrs by Annexin V-FITC/PI staining based flow cytometry method (reference value: 0.11%); format: functional; outline: as §1
NCM460 = test: Cytotoxicity against human NCM460 cells assessed as inhibition of cell growth measured after 24 hrs by MTT assay; format: cell-based; conditions: Homo sapiens, NCM460, 24 h
Outline: (§2)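 MTT viability assay, 24 h exposure to a concentration series, 10^4 cells/well. Cancer lines were in DMEM (BT549, MDA-MB-231) or RPMI-1640 (HCT116, SW620) with 10% FBS. MCF10A and NCM460 were in DMEM with 20% FBS and 10 ng/ml EGF. MTT at 5 mg/mL for 4 h at 37 °C, formazan dissolved in DMSO, A490. IC50 from curve fit; mean ± SD, at least 6 experiments.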

MCF-10A = test: Cytotoxicity against human MCF-10A cells assessed as inhibition of cell growth measured after 24 hrs by MTT assay; format: cell-based; conditions: Homo sapiens, MCF-10A, 24 h; outline: as §2
MDA-MB-231 [3] = test: Induction of apoptosis in human MDA-MB-231 cells assessed as viable cells at 0.5 uM measured after 6 hrs by Annexin V-FITC/PI staining based flow cytometry method (reference value: 98.51%); format: functional; conditions: read-out: Activity; outline: as §1
SW-620 [4] = test: Induction of apoptosis in human SW-620 cells assessed as early apoptotic cells at 0.5 uM measured after 6 hrs by Annexin V-FITC/PI staining based flow cytometry method (reference value: 1.02%); format: functional
HCT-116 [5] = test: Induction of apoptosis in human HCT-116 cells assessed as viable cells at 0.5 uM measured after 6 hrs by Annexin V-FITC/PI staining based flow cytometry method (reference value: 98.18%); format: functional; conditions: read-out: Activity; outline: as §1
MDA-MB-231 [6] = test: Cytotoxicity against human MDA-MB-231 cells assessed as inhibition of cell growth measured after 24 hrs by MTT assay; format: functional, cell-based; conditions: MDA-MB-231, 24 h; outline: as §2
HCT-116 [7] = test: Induction of apoptosis in human HCT-116 cells assessed as late apoptotic cells at 0.5 uM measured after 6 hrs by Annexin V-FITC/PI staining based flow cytometry method (reference value: 0.06%); format: functional; outline: as §1
BT-549 [8] = test: Cytotoxicity against human BT-549 cells assessed as inhibition of cell growth measured after 24 hrs by MTT assay; format: functional, cell-based; conditions: BT-549, 24 h; outline: as §2
[9] = target: T1, Nuclear receptor subfamily 4immunitygroup A member 1 (Homo sapiens, UniProt P22736); test: Binding affinity to recombinant human N-terminal His-tagged Nur77-LBD (367 to 598 residues) expressed in Escherichia coli BL21 DE3 by surface plasmon resonance assay
T1 sequence (P22736 whole entry, the tested form may be a part): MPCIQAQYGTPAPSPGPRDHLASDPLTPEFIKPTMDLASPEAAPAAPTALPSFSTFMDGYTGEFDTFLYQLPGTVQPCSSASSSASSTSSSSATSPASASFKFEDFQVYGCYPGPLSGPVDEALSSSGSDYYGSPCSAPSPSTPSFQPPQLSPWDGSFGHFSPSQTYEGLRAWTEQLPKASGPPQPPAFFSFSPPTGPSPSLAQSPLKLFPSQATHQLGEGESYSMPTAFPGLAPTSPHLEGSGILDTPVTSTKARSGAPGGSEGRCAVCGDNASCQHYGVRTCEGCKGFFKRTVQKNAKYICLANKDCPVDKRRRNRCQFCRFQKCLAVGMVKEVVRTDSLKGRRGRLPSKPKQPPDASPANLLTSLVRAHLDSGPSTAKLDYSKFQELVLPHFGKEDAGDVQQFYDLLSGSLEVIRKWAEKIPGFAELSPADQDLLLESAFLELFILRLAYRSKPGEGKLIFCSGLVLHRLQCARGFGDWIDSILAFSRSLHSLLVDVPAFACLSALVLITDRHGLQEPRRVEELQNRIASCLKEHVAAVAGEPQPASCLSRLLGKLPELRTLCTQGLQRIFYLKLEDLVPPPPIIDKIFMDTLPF
Outline: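 His-tagged human Nur77-LBD (367–598) from E. coli BL21 DE3, diluted to 0.05 mg/mL in 10 mM NaAc pH 5.0 and amine-coupled to a CM5 chip (~9000 RU). Compounds at 0.01–5 µM in PBS with 0.4% DMSO, 25 °C, 30 µL/min; 150 s association, 420 s dissociation, regeneration with 10 mM glycine-HCl pH 2.5. Reference- and blank-subtracted; Kd from global 1:1 kinetic fit.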

HCT-116 [10] = test: Cytotoxicity against human HCT-116 cells assessed as inhibition of cell growth measured after 24 hrs by MTT assay; format: functional, cell-based; conditions: Homo sapiens, HCT-116, 24 h; outline: as §2
MDA-MB-231 [11] = test: Induction of apoptosis in human MDA-MB-231 cells assessed as late apoptotic cells at 0.5 uM measured after 6 hrs by Annexin V-FITC/PI staining based flowcytometry method (reference value: 0.11%); format: functional; outline: as §1
MDA-MB-231 [12] = test: Induction of apoptosis in human MDA-MB-231 cells assessed as early apoptotic cells at 0.5 uM measured after 6 hrs by Annexin V-FITC/PI staining based flow cytometry method (reference value: 1.27%); format: functional; outline: as §1
BT-549 [13] = test: Induction of apoptosis in human BT-549 cells assessed as late apoptotic cells at 0.5 uM measured after 6 hrs by Annexin V-FITC/PI staining based flow cytometry method (reference value: 0.11%); format: functional; outline: as §1
HCT-116 [14] = test: Induction of apoptosis in human HCT-116 cells assessed as early apoptotic cells at 0.5 uM measured after 6 hrs by Annexin V-FITC/PI staining based flow cytometry method (reference value: 1.39%); format: functional; outline: as §1
HCT-116 [15] = test: Induction of apoptosis in human HCT-116 cells assessed as necrotic cells at 0.5 uM measured after 6 hrs by Annexin V-FITC/PI staining based flow cytometry method (reference value: 0.37%); format: functional; outline: as §1
SW-620 [16] = test: Cytotoxicity against human SW-620 cells assessed as inhibition of cell growth measured after 24 hrs by MTT assay; format: functional, cell-based; conditions: SW-620, 24 h; outline: as §2
SW-620 [17] = test: Induction of apoptosis in human SW-620 cells assessed as late apoptotic cells at 0.5 uM measured after 6 hrs by Annexin V-FITC/PI staining based flow cytometry method (reference value: 0.05%); format: functional; outline: as §1
[18] = target: T1, Nuclear receptor subfamily 4immunitygroup A member 1; test: Binding affinity to recombinant human N-terminal His-tagged Nur77-LBD (367 to 598 residues) expressed in Escherichia coli BL21 DE3 by flourescence quenching assay
Outline: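 Human Nur77-LBD (367–598), N-terminal His tag, pET15b in E. coli BL21 DE3, Ni resin purified. Nur77-LBD at 1 µM in PBS in a quartz cell, titrated with compound over 0.01–1 µM at 25 °C. Excitation 280 nm, emission scanned 300–500 nm; peak intensity at 330 nm versus compound concentration fitted to a reported formula for Kd.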

BT-549 [19] = test: Induction of apoptosis in human BT-549 cells assessed as necrotic cells at 0.5 uM measured after 6 hrs by Annexin V-FITC/PI staining based flow cytometry method (reference value: 0.11%); format: functional; outline: as §1
SW-620 [20] = test: Induction of apoptosis in human SW-620 cells assessed as necrotic cells at 0.5 uM measured after 6 hrs by Annexin V-FITC/PI staining based flow cytometry method (reference value: 0.26%); format: functional; outline: as §1
BT-549 [21] = test: Induction of apoptosis in human BT-549 cells assessed as early apoptotic cells at 0.5 uM measured after 6 hrs by Annexin V-FITC/PI staining based flow cytometry method (reference value: 1.27%); format: functional; outline: as §1
[22] = Selectivity index, ratio of IC50 for human NCM460 cells to IC50 for human HCT-116 cells; format: toxicity; conditions: NCM460 cells versus HCT-116 cells, read-out: Ratio IC50
[23] = Cmax in male/female Sprague-Dawley rat at 0.5 mg/kg, iv measured for 36 hrs by LC-MS/MS analysis; format: ADME, organism-based; design: route intravenous, dose 0.5 mg/kg, time 36 hrs; conditions: both, in vivo

| Kd [9] [µM] | Kd [18] [µM] | SMILES | viability at 0.5 µM (BT-549 [1]) [%] | Activity (MDA-MB-231 [2]) [%] | IC50 (NCM460) [µM] | IC50 (MCF-10A) [µM] | viability at 0.5 µM (MDA-MB-231 [3]) [%] | Activity (SW-620 [4]) [%] | viability at 0.5 µM (HCT-116 [5]) [%] | IC50 (MDA-MB-231 [6]) [µM] | Activity (HCT-116 [7]) [%] | IC50 (BT-549 [8]) [µM] | IC50 (HCT-116 [10]) [µM] | Activity (MDA-MB-231 [11]) [%] | Activity (MDA-MB-231 [12]) [%] | Activity (BT-549 [13]) [%] | Activity (HCT-116 [14]) [%] | Activity (HCT-116 [15]) [%] | IC50 (SW-620 [16]) [µM] | Activity (SW-620 [17]) [%] | other results |
| --- | --- | --- | --- | --- | --- | --- | --- | --- | --- | --- | --- | --- | --- | --- | --- | --- | --- | --- | --- | --- | --- |
| 0.11 | 0.217 | CS(=O)(=O)[O-].FC(F)(F)c1ccc([C+](c2c[nH]c3ccccc23)c2c[nH]c3ccccc23)cc1 | 74 | 1.47 | 6.84 | 4.29 | 85.7 | 12.97 | 81.6 | 0.22 | 3.58 | 0.17 | 0.27 | 0.65 | 12.18 | 4.21 | 11.05 | 3.81 | 0.18 | 15.18 | Activity (BT-549 [19]): 1.17%; Activity (SW-620 [20]): 1.47%; Activity (BT-549 [21]): 20.65% |
| 0.033 | 0.066 | CS(=O)(=O)[O-].Cn1cc([C+](c2ccc(C(F)(F)F)cc2)c2c[nH]c3ccccc23)c2ccccc21 | 14.4 | 0.74 | 4.63 | 2.19 | 33.7 | 29.59 | 33.3 | 0.06 | 19.94 | 0.04 | 0.09 | 3.04 | 62.49 | 10.97 | 44.48 | 2.3 | 0.1 | 62.95 | selectivity ratio [22]: 50; Cmax [23]: 561 ng/mL; Activity (BT-549 [19]): 0.88%; Activity (SW-620 [20]): 0.38%; Activity (BT-549 [21]): 73.75% |
